Data on two compounds can be found in ChEMBL document CHEMBL1275595, “Antimicrobial activity of a halocidin-derived peptide resistant to attacks by proteases” (2010).

Assay [1] deals with Staphylococcus aureus. Kind of assay: Antimicrobial activity against methicillin-resistant Staphylococcus aureus CCARM 3696 by radial diffusion assay incubated with matrix metalloprotease 7 for 5 mins. Type of assay: functional, organism-based.
Assay [2] concerns Staphylococcus aureus. In words: Antimicrobial activity against methicillin-resistant Staphylococcus aureus CCARM 3696 by colony count assay incubated with trypsin for 1 hr. Type of assay: functional, organism-based. In outline: (§1)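 Peptide (20 μg) was incubated at 37°C with 50 nM trypsin in 100 μl of 10 mM sodium phosphate, then heated 10 min at 80°C and cooled. MRSA (100 μl, 2 × 10^7 CFU/ml) was added for 5 min. Aliquots were plated on TSA (1.5% agarose, 3% TSB in NaP) and counted after overnight growth at 37°C. Read-out was CFU/ml; repeated three times on different days.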

Assay [3] deals with Staphylococcus aureus. Kind of assay: Antimicrobial activity against methicillin-resistant Staphylococcus aureus CCARM 3696 by radial diffusion assay incubated with Staphylococcus aureus Culture supernatant for 1 hr. Type of assay: functional, organism-based.
A further assay has as its system Enterococcus faecium. Kind of assay: Antimicrobial activity against vancomycin-resistant Enterococcus faecium CCARM 5028 after 18 hrs by broth dilution method. The assay is classed as functional. To be noted: CCARM 5028, 18 h. In outline: (§2)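 Broth dilution per CLSI. Bacteria were grown overnight to stationary phase in Mueller-Hinton broth and diluted in fresh MHB to 2 × 10^5 CFU/ml. Stocks at 640 μg/ml in 0.01% acetic acid were 2-fold serially diluted to 10 μg/ml, and 11 μl was added to 100 μl of bacteria. After 18 h at 37°C, MIC was the lowest concentration with no visible turbidity. Run in triplicate.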

The test system of a further assay is Salmonella enterica. Kind of assay: Antimicrobial activity against Salmonella enterica KCTC 2930 after 18 hrs by broth dilution method. Conditions: KCTC 2930, 18 h. Type of assay: functional. In outline:
(§3)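 Broth microdilution following CLSI recommendations. Bacteria were grown overnight to stationary phase in Mueller-Hinton broth, then diluted in fresh MHB to 2 × 10^5 CFU/ml. Peptide or antibiotic stocks of 640 μg/ml in 0.01% acetic acid were serially 2-fold diluted to 10 μg/ml, and each was added to the bacterial suspension at 11 μl per 100 μl. Plates were incubated 18 h at 37°C. MIC was taken as the lowest concentration giving no visible turbidity, in triplicate.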

The subject of another assay is Micrococcus luteus. Kind of assay: Antimicrobial activity against Micrococcus luteus KCTC 9341 after 18 hrs by broth dilution method. Conditions: KCTC 9341, 18 h. The assay is classed as functional. In a few lines: as §3
In assay [4] the test system is Staphylococcus aureus. Kind of assay: Antimicrobial activity against methicillin-resistant Staphylococcus aureus CCARM 3696 by colony count assay incubated with trypsin for 10 mins. The assay is classed as functional, organism-based. In a few lines: as §1
In a further assay the test system is Citrobacter freundii. Kind of assay: Antimicrobial activity against Citrobacter freundii KCTC 2359 after 18 hrs by broth dilution method. Conditions: KCTC 2359, 18 h. Type of assay: functional. In a few lines:
as §3

For another assay, the system named is Bacillus subtilis. In words: Antimicrobial activity against Bacillus subtilis KCTC 2213 after 18 hrs by broth dilution method. Type of assay: functional. To be noted: KCTC 2213, 18 h. In a few lines:
as §3

In the next assay the test system is Listeria monocytogenes. Kind of assay: Antimicrobial activity against Listeria monocytogenes KCTC 19111 after 18 hrs by broth dilution method. The assay is classed as functional. Conditions: KCTC 19111, 18 h. In a few lines: as §3
In assay [5] the test system is Staphylococcus aureus. Kind of assay: Antimicrobial activity against methicillin-resistant Staphylococcus aureus CCARM 3696 after 18 hrs by broth dilution method. The assay is classed as functional. To be noted: CCARM 3696, 18 h. In outline: as §2
A further assay has as its system Escherichia coli. Kind of assay: Antimicrobial activity against Escherichia coli KCTC 1039 after 18 hrs by broth dilution method. The assay is classed as functional. Conditions: KCTC 1039, 18 h. In outline:
as §3

For another assay, the system named is Pseudomonas aeruginosa. Kind of assay: Antimicrobial activity against multidrug-resistant Pseudomonas aeruginosa CCARM 2161 after 18 hrs by broth dilution method. To be noted: CCARM 2161, 18 h. The assay is classed as functional. In outline: as §2
The next assay relates to Klebsiella oxytoca. Kind of assay: Antimicrobial activity against Klebsiella oxytoca KCTC 1686 after 18 hrs by broth dilution method. The assay is classed as functional. Conditions: KCTC 1686, 18 h. In a few lines: as §3
The test system of assay [6] is Staphylococcus aureus. In words: Antimicrobial activity against methicillin-resistant Staphylococcus aureus CCARM 3696 by radial diffusion assay incubated with Pseudomonas aeruginosa Culture supernatant for 1 hr. The assay is classed as functional, organism-based.
Assay [7] relates to Staphylococcus aureus. In words: Antimicrobial activity against methicillin-resistant Staphylococcus aureus CCARM 3696 by colony count assay incubated with trypsin for 20 mins. The assay is classed as functional, organism-based. In a few lines: as §1

In brackets after ≈: the same amount, converted by molar mass. Activity calls are given as the source filed them. The calls are words filed in the database; no cut-off is given here. Peptide text beside a SMILES is read from it.

`CC[C@H](C)[C@H](NC(=O)[C@H](CCCCN)NC(=O)[C@H](CCC(=O)O)NC(=O)[C@H](CCCCN)NC(=O)[C@H](CO)NC(=O)[C@H](CCCCN)NC(=O)[C@H](CCCNC(=N)N)NC(=O)[C@H](Cc1ccccc1)NC(=O)[C@H](Cc1ccccc1)NC(=O)[C@H](CC(=O)O)NC(=O)CNC(=O)[C@H](CC(C)C)NC(=O)[C@@H](N)CC(C)C)C(=O)NCC(=O)N[C@@H](CCCCN)C(=O)N[C@@H](CCC(=O)O)C(=O)N[C@@H](Cc1ccccc1)C(=O)N[C@@H](CCCCN)C(=O)N[C@@H](CCCNC(=N)N)C(=O)N[C@H](C(=O)N[C@H](C(=O)N[C@@H](CCC(N)=O)C(=O)N[C@@H](CCCNC(=N)N)C(=O)N[C@H](C(=O)N[C@@H](CCCCN)C(=O)N[C@@H](CC(=O)O)C(=O)N[C@@H](Cc1ccccc1)C(=O)N[C@@H](CC(C)C)C(=O)N[C@@H](CCCNC(=N)N)C(=O)N[C@@H](CC(N)=O)C(=O)N[C@@H](CC(C)C)C(=O)N[C@H](C(=O)N1CCC[C@H]1C(=O)N[C@@H](CCCNC(=N)N)C(=O)N[C@H](C(=O)N[C@@H](CCC(=O)O)C(=O)N[C@@H](CO)C(=O)O)[C@@H](C)O)C(C)C)[C@@H](C)CC)C(C)C)[C@@H](C)CC` [CATHELICIDIN]: the result in the assay on Staphylococcus aureus [1], in the assay on Staphylococcus aureus [3], with Staphylococcus aureus [4], in the assay with Staphylococcus aureus [6] and in the assay with Staphylococcus aureus [7] was inactive. For the same compound, the outcome in the assay with Staphylococcus aureus [2] was Active. For the same compound, the MIC is 32 mg/L (≈ 7.12 µM) in the assay with Enterococcus faecium; greater than 64 mg/L against Salmonella enterica; greater than 64 mg/L against Micrococcus luteus; 64 mg/L (≈ 14.2 µM) against Citrobacter freundii; 8 mg/L (≈ 1.78 µM) against Bacillus subtilis; 32 mg/L (≈ 7.12 µM) in the assay on Listeria monocytogenes. The MIC against Staphylococcus aureus [5] is greater than 64 mg/L; in the assay on Escherichia coli, 32 mg/L (≈ 7.12 µM); against Pseudomonas aeruginosa, greater than 64 mg/L; against Klebsiella oxytoca, greater than 64 mg/L.
On to `CC[C@H](C)[C@H](NC(=O)CN)C(=O)NCC(=O)N[C@@H](CCCCN)C(=O)N[C@@H](Cc1ccccc1)C(=O)N[C@@H](CC(C)C)C(=O)N[C@@H](CCCCN)C(=O)N[C@@H](CCCCN)C(=O)N[C@@H](C)C(=O)N[C@@H](CCCCN)C(=O)N[C@@H](CCCCN)C(=O)N[C@@H](Cc1ccccc1)C(=O)NCC(=O)N[C@@H](CCCCN)C(=O)N[C@@H](C)C(=O)N[C@@H](Cc1ccccc1)C(=O)N[C@H](C(=O)N[C@@H](CCCCN)C(=O)N[C@H](C(=O)N[C@@H](CC(C)C)C(=O)N[C@@H](CCCCN)C(=O)N[C@@H](CCCCN)C(N)=O)[C@@H](C)CC)C(C)C` [PEXIGANAN] (H-GIGKFLKKAKKFGKAFVKILKK-NH2), for which the result with Staphylococcus aureus [1], with Staphylococcus aureus [3], with Staphylococcus aureus [4], with Staphylococcus aureus [6] and in the assay with Staphylococcus aureus [7] was inactive. Besides, in the assay with Staphylococcus aureus [2], the outcome was Active. In addition, the MIC stood at 8 mg/L (≈ 3.23 µM) against Enterococcus faecium; 8 mg/L (≈ 3.23 µM) against Salmonella enterica; 8 mg/L (≈ 3.23 µM) against Micrococcus luteus; 8 mg/L (≈ 3.23 µM) with Citrobacter freundii; 4 mg/L (≈ 1.61 µM) with Bacillus subtilis; 16 mg/L (≈ 6.46 µM) in the assay with Listeria monocytogenes. In addition, the minimum inhibitory concentration (MIC) against Staphylococcus aureus [5] is 16 mg/L (≈ 6.46 µM); against Escherichia coli it was 4 mg/L (≈ 1.61 µM); in the assay on Pseudomonas aeruginosa, 8 mg/L (≈ 3.23 µM); in the assay with Klebsiella oxytoca it was 8 mg/L (≈ 3.23 µM).
